This is an account of results in PMC3929337 (Biochemistry, 2014).

Test [1] relates to Notch 1 receptor (NΔE) proteolysis, NICD. Briefly: Cell-based Notch proteolytic processing assay. Also noted: species or system human. As to conditions: H4-APP751/NΔE cells, 24 h; lowest concentration tested. Summed up: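 H4 human neuroglioma cells stably overexpressing human APP751 were transfected with Myc-tagged NΔE Notch and treated for a further 24 h with serially diluted test compound, DMSO vehicle, or a dipeptidic γ-secretase inhibitor as positive control. Concentrations ranged up to 30 μM. Cells were harvested 48 h post-transfection. Lysates were Western blotted with anti-Myc for NΔE/NICD, an APP C-terminal antibody for holo-APP, C99 and C83, and anti-β-actin as loading control.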

Test [2] has as its system Aβ peptide variants in PS1 mutant-expressing cell lines. Conditions: cited from earlier work.

`C[C@H](NC(=O)Cc1cc(F)cc(F)c1)C(=O)NC(C(=O)OC(C)(C)C)c1ccccc1` (stereo partly drawn) [DAPT, N-[N-(3,5-difluorophenacetyl)-L-alanyl]-S-phenylglycine tert-butyl ester]: the “concentration at which inhibition of NICD occurred” value in test [1] was no more than 300 nM.
Regarding `COc1cc(/C=C2\CCCN([C@@H](C)c3ccc(F)cc3)C2=O)ccc1-n1cnc(C)c1` [Eisai], in test [2], the “effects on Aβ38 and Aβ42 in PS1 mutant cell lines” value is “behaved like the “TorreyPines” compound”.
For the compound `CC(C)CC[C@H](c1ccc(Cl)cc1)N1CC[C@@H](CC(=O)O)C[C@H]1c1ccc(C(F)(F)F)cc1` [GSM-1], in test [2] (G384A PS1 mutant), the “effect on Aβ peptide variants, G384A PS1 mutant” value is “effectively lowered Aβ42, Aβ40, and Aβ37”. Besides, in test [2] (PS1 mutants L166P and N135S), the “effect on Aβ38 levels, PS1 mutants L166P and N135S” value is on record as “increases in Aβ38 levels”; the “inhibition of Aβ42, PS1 mutants L166P and N135S” value was “resistant”.
